High-throughput results from PubChem.
The sample as a whole holds a higher share of hits than the screen did.
Pyk2 oligo antag: Pyk2 (human) oligomerization antagonism; Q14289; Q293 cells, Pyk2 FERM NanoBiT luminescence; stronger effect = lower value; z-score (the deposit names both 25 µM and 10 µM); 99,000 compounds, 0.83% hits;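 active = Z-score of -3 or lower, scaled per plate to the spread of control and sample wells; inactive = z-score above -3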;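 note: negative z-score means lost luminescence so less FERM oligomerization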
Target sequence (Q14289 whole entry, looked up): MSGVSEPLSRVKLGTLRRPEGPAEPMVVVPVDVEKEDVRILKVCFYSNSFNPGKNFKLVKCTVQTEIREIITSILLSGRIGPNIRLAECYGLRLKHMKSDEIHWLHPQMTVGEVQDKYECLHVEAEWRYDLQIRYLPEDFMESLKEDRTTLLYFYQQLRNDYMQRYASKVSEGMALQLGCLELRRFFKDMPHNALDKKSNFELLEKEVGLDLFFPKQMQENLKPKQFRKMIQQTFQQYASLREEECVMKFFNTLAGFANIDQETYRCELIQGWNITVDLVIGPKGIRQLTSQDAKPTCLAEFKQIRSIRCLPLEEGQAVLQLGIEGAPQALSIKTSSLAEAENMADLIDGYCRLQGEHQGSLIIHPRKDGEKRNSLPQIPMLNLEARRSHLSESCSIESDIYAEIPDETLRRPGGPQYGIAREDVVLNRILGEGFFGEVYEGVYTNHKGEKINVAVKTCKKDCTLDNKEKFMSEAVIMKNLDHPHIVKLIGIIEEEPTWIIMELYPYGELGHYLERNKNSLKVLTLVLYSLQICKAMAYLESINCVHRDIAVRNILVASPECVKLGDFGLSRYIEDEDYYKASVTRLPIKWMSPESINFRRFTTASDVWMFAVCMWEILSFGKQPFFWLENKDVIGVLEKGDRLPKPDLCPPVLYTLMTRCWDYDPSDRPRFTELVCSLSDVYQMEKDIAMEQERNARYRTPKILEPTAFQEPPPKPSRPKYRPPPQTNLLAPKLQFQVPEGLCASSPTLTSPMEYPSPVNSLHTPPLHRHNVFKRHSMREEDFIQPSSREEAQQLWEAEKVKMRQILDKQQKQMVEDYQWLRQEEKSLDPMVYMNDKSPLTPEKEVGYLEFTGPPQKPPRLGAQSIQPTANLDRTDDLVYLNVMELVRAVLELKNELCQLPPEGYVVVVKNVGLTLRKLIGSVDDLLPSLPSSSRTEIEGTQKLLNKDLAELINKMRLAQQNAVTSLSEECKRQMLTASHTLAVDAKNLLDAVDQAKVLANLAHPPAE
Fibroblast inh: blocks proliferation of human lung fibroblasts; LL 47 human lung fibroblast viability, ATP luminescence; stronger effect = lower value; viability, % at 10 µM; 85,000 compounds, 1.1% hits;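 active = viability at or below 50% in the single dose screen; inactive = viability above 50%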;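 note: compound exposure lasted 72 h before the ATP readout; 100% = median luminescence of untreated cell-only wells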
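Material: Human LL 47 lung fibroblast cells | Input: 1,150 cells/well | Buffer or medium: IMEM plus 15% FBS | Compound dosing: 0.1% DMSO in all compound wells | Times: Overnight cell rest, 72 h compound treatment at 37 °C | Signal: CellTiter-Glo luminescence measuring cellular ATP | Measure: % viability versus median cells-only luminescence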
H69AR growth 86K: growth inhibitors of human H69AR lung tumor cells; H69AR lung tumor viability, ATP luminescence, 72 h; stronger effect = lower value; viability, % at 10 µM; 85,000 compounds, 6% hits;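 active = viability at or below 40%; inactive = viability above 40%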;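 note: multidrug resistant small cell line overexpressing MRP-1 efflux transporter; 100% = mean luminescence of untreated control wells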
PTEN del growth: PTEN-deleted cell growth suppression; HCT116 PTEN-null viability, CellTiter-Glo, 60 h; stronger effect = lower value; AID 827; viability, % at 10 µM; 140,000 compounds, 1.2% hits;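 active = viability at or below a set limit, 4 SD under the median of all tested compounds, cut at about 3.7% in these data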;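 note: PTEN knockout HCT116 line with beta catenin targeted HCT116 as companion control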
HCT116 bCat-KO: beta-catenin-lacking colon tumor cell growth suppression; HCT116 beta-catenin knockout viability, CellTiter-Glo, 60 h; stronger effect = lower value; viability, % at 10 µM; 140,000 compounds, 1.5% hits;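 active = viability at or under a set limit, the compound median less 4 SD, cut at about 6% in these data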;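 note: 0% = Hyamine 1622 control at 20 µM and 100% = untreated cell control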
HUVEC inhibit: human endothelial cell proliferation inhibition. 86,000 compounds, 1.1% hits. HUVEC proliferation, CellTiter-Glo luminescence, 72 h; stronger effect = lower value. viability, % at 10 µM (by protocol);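 active = viability at or below 30%; inactive = viability above 30%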;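 note: 100% = median luminescence of DMSO-only cell control wells on each plate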
Numbers without * were called inactive; x = no result given.

SMILES | Pyk2 oligo antag | Fibroblast inh | H69AR growth 86K | PTEN del growth | HCT116 bCat-KO | HUVEC inhibit
O=S(=O)(c1ccc2c(c1)OCCO2)N1CCN(c2cccc(Cl)c2)CC1 | -3.9* | 103.0 | 94.8 | 77.0 | 88.5 | 107.9
CC1=C(C)C(=O)N(c2ccccn2)C1=O | 0.56 | 98.7 | 88.5 | 101.6 | 98.9 | 93.4
COc1ccc(-n2c(SCC(=O)Nc3ccc4c(c3)OCO4)nc3ccccc3c2=O)cc1 | -2.51 | 99.3 | 95.3 | 86.2 | 95.7 | 85.3
Cc1oc2cc(O)cc(O)c2c(=O)c1-c1ccc2c(c1)OCCCO2 | -3.36* | 104.1 | 76.5 | 60.4 | 62.5 | 125.7
c1ccc(C(CN2CCOCC2)c2ccccc2)cc1 | 0.7 | 98.4 | 91.0 | 80.8 | 84.1 | 99.8
COc1ccc(CCNC(=O)CCC2COc3ccccc3O2)cc1OC (stereo unspecified) | 0.81 | 97.7 | 97.2 | 88.1 | 93.4 | 89.9
Cc1noc2ncnc(Sc3ccc(Cl)cc3)c12 | 0.24 | 56.5 | 1.8* | 83.2 | 83.0 | 47.3
COc1ccc(Nc2oc(-c3ccc(Cl)cc3)nc2C#N)cc1 | 0.36 | 39.4* | 24.6* | 16.5 | 9.9 | 43.0
Nc1ccc(N2CCCCC2)cc1N1CCCCC1 | -0.31 | x | x | 2.5* | 3.2* | x
CCC(=O)Nc1nonc1-c1nc2ccccc2n1Cc1cccc2ccccc12 | -0.64 | 50.9 | 23.6* | 13.2 | 13.4 | 51.5
COc1ccc(C(=O)/C=C(\N)C(F)(F)F)c(O)c1 | 0.73 | x | 73.7 | 96.7 | 97.8 | 85.4
CCNC(=S)N1CCN(S(=O)(=O)c2cccc(C(F)(F)F)c2)CC1 | x | x | x | 96.3 | 92.0 | x
Oc1ccc(Nc2nc(N3CCCC3)c3ccccc3n2)cc1 | -1.08 | 2.5* | 0.7* | 1.8* | 2.0* | 47.5
O=C(Cn1c(=O)oc2cc(S(=O)(=O)N3CCCCCC3)ccc21)NC1CCCCC1 | x | 106.3 | 102.9 | 97.4 | 94.1 | 89.5
C=C1C(=O)[C@@]23[C@H](O)C[C@@H]4C(C)(C)CC[C@H](O)[C@]4(C)[C@@H]2C[C@H](O)[C@@H]1[C@H]3O | x | x | x | 4.6 | 8.8 | x
CCOc1ccc(N2C(=O)c3ccc(C(=O)OCc4c(C)noc4C)cc3C2=O)cc1 | 0.18 | 72.3 | 35.8* | 98.5 | 98.6 | 41.6
O=C(CSc1nnc(SCc2ccc(Cl)cc2)s1)N/N=C/c1c[nH]c2ccccc12 | x | x | x | 14.4 | 5.2* | x
Cc1oc(-c2cccc(Cl)c2)nc1CN1CCC(C(=O)N2CCN(c3ccccn3)CC2)CC1 | x | 74.4 | 33.3* | x | x | 35.0
CCCCCCCC1CC(/C(C)=N/NC(N)=O)OC1=O (stereo unspecified) | x | x | x | 90.1 | 82.9 | x
O=C(Nc1nnc(-c2ccc3c(c2)CCCC3)o1)c1ccccc1 | x | 64.1 | 38.1* | 11.2 | 12.6 | 22.7*
Cc1cc(N2CCN(c3ccccc3)CC2)nc(-n2nc(C)cc2C)n1 | 0.31 | 95.6 | 9.3* | 32.5 | 50.1 | 108.1
CC1CCCN(C(=O)C(C)Sc2nc(-c3ccccc3)cc(C(F)(F)F)n2)C1 (stereo unspecified) | -0.38 | 84.7 | 42.0 | 76.0 | 73.2 | 97.5
CC(C(=O)N1CCc2ccccc21)N1CCc2ccccc2C1 (stereo unspecified) | 0.15 | x | x | 80.4 | 87.6 | x
Cc1ccc(C)c(NC(=O)c2ccccc2O)c1 | -1.04 | 97.1 | 19.2* | 81.1 | 81.9 | 81.0
CN(Cc1ccccc1)c1nc(N)c([N+](=O)[O-])c(NCc2ccccc2)n1 | x | x | x | 64.3 | 73.7 | x
SMILES | Pyk2 oligo antag | Fibroblast inh | H69AR growth 86K | PTEN del growth | HCT116 bCat-KO | HUVEC inhibit
C/C(=N/NC(=O)c1cnccn1)c1cccs1 | x | x | x | 91.8 | 78.5 | x
CCOc1ccc(-c2nn(-c3ccccc3)cc2/C=C2\SC(N)=NC2=O)cc1C | 0.8 | x | x | 0.7* | 1.1* | x
COc1cccc(-c2nn(C)c3sc(C(=O)NCc4ccco4)cc23)c1 | -2.63 | 96.3 | 59.4 | 63.9 | 81.1 | 62.7
O=C(NCc1ccc(OC(F)(F)F)cc1)C1CC(c2c(Cl)cccc2Cl)=NO1 (stereo unspecified) | x | x | x | 79.7 | 87.2 | x
CCOc1ccc2nc(NCCCO)[nH]c2c1 | 0.48 | 94.0 | 89.2 | 94.4 | 85.3 | 89.7
CC(C)NC(=O)c1c2c(nc3ccccc13)CCCC2 | 0.62 | 100.3 | 33.2* | 95.9 | 95.8 | 88.1
COc1ccc2[nH]c(C)c(CCN(Cc3cccs3)C(=S)Nc3ccc(F)cc3)c2c1 | x | 100.3 | 37.0* | 63.2 | 61.5 | 87.8
CCC(OCC(O)CN1CCN(CCN2C(=O)c3cccc4cccc(c34)C2=O)CC1)c1ccccc1 (stereo unspecified) | x | x | x | 9.2 | 5.9* | x
CC(NC(=O)Nc1cccc([N+](=O)[O-])c1)(C(F)(F)F)C(F)(F)F | 0.22 | x | x | 10.4 | 25.0 | x
Cc1ccnc(Sc2ccc([N+](=O)[O-])cc2[N+](=O)[O-])n1 | -0.13 | x | x | 6.2 | 5.2* | x
CC1Cc2ccccc2N1C(=O)c1ccnc(C(C)(C)C)c1 (stereo unspecified) | -1.81 | 93.6 | 87.1 | 82.1 | 83.2 | 97.2
CC(=O)Nc1cc(C(=O)OCC(=O)c2ccc(Cl)cc2Cl)ccc1C | 0.58 | x | x | 102.6 | 100.2 | x
Cc1ccc(C)c(S(=O)(=O)NC(C)C(=O)Nc2ccc(-c3nc4ccccc4s3)cc2)c1 (stereo unspecified) | -0.39 | x | x | 79.6 | 77.1 | x
O=C(CN1C(=O)COc2ccccc21)N1CCc2ccccc2C1 | 0.47 | 3.1* | 107.7 | 79.9 | 72.0 | 84.4
CCOC(=O)c1cc(-c2nnc(-c3ccc(Oc4ccccc4)cc3)o2)c(C)nc1C | x | 86.0 | 93.3 | 71.9 | 75.2 | 88.8
CC(=O)OCCCNc1cc(Sc2ccc(Cl)cc2)c2nonc2c1[N+](=O)[O-] | x | x | x | 1.6* | 1.5* | x
O=C(NCc1ccccn1)c1cn(-c2ccccc2)nc1-c1ccc(Cl)cc1 | x | x | x | 69.3 | 76.7 | x
COc1ccc(-n2c(N)c(C(=O)NCC3CCCO3)c3nc4ccccc4nc32)c(OC)c1 (stereo unspecified) | -1.45 | 87.4 | 39.5* | 46.3 | 48.5 | 66.7
COC(=O)c1ccc(NC(=O)CSc2nnc(C(C)NC(=O)c3ccccc3Cl)n2C)cc1 (stereo unspecified) | 0.66 | 98.0 | 97.7 | 91.6 | 94.9 | 96.5
CCOc1ccc(NC(=O)CSC(N)=O)cc1 | 0.09 | 101.7 | 15.1* | 97.3 | 86.9 | 47.5
CCC(C(=O)OCC(=O)Nc1cc(Cl)cc(Cl)c1)c1ccccc1 (stereo unspecified) | x | x | x | 76.5 | 79.9 | x
O=c1cc(CN2CCN(C/C=C/c3ccccc3)CC2)c2cc(O)ccc2o1 | -0.5 | 98.1 | 38.8* | 30.6 | 13.6 | 75.3
C#CC[N+](C)(C)CCCCCCCCCC | x | x | x | 11.8 | 13.2 | x
CC(C)C(=O)NC(c1ccccc1)c1cc([N+](=O)[O-])c2cccnc2c1O (stereo unspecified) | x | x | x | 7.0 | 4.1* | x
CC1(C)CC(=O)c2cc(C(=O)NCc3ccco3)c(=O)n(-c3ccc(Cl)cc3)c2C1 | -0.59 | 47.6* | 58.9 | 86.0 | 87.9 | 92.6
SMILES | Pyk2 oligo antag | Fibroblast inh | H69AR growth 86K | PTEN del growth | HCT116 bCat-KO | HUVEC inhibit
CCOC(=O)c1sc(NC(=O)CSc2nc3c(c(=O)n2-c2ccc(F)cc2)SCC3)c(C(=O)OCC)c1C | x | x | x | 76.6 | 73.0 | x
COc1cc(C(=O)Nc2cccc(-c3nc4cc(C)cc(C)c4o3)c2)cc(OC)c1OC | -0.88 | x | x | 89.7 | 98.1 | x
COc1ccccc1C(=O)N1CCCC(c2nc(-c3cc(OC)c(OC)c(OC)c3)no2)C1 (stereo unspecified) | 1.47 | 96.4 | 60.8 | 90.8 | 93.5 | 90.8
COc1ccc(N=c2oc3cc(O)ccc3cc2C(=O)NCC2CCCO2)cc1 (stereo unspecified) | -2.5 | 111.1 | 79.2 | 99.6 | 95.6 | 79.6
Fc1cc(F)c2nc(Nc3nc4cc5c(cc4s3)OCO5)sc2c1 | x | x | x | 6.4 | 1.3* | x
COc1ccc(OC)c(S(=O)(=O)Nc2ccc(C(C)=O)cc2)c1 | -0.19 | 91.9 | 90.6 | 85.9 | 94.4 | 85.9
